According to ChEMBL document CHEMBL1133679, “Synthesis and cytotoxicity of 4-amino-5-oxopyrido[2,3-d]pyrimidine nucleosides” (J Med Chem, 2000):

Tests used:
Type in all cases: functional, cell-based
B16 = test: Cytotoxicity that caused a 50% reduction in absorbance at 490 nm in B16 mouse melanoma cells using MTS assay.
Method in brief: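 Compounds taken from 100 mM DMSO stocks and diluted in culture medium. Cells seeded at 4×10^3 per well and exposed to 0.78–100 μM. A 1% DMSO control was run in parallel. MTS reagent added after 72 h and formazan read at 490 nm. EC50 is the concentration giving 50% absorbance reduction versus untreated cells.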

[1] = Cytotoxicity that caused a 50% reduction in absorbance at 490 nm in human prostate cancer HTB-81 cells using MTS assay.
Method in brief: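 DU-145 (HTB-81) prostate cancer cells were grown in MEM with 10% fetal bovine serum and 2 mM L-glutamine. They were plated at 4×10^3 per well and treated at 0.78–100 μM from 100 mM DMSO stocks diluted in medium, with a 1% DMSO control. MTS read at 490 nm after 72 h. EC50 is the 50% absorbance drop versus untreated cells.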

[2] = Cytotoxicity that caused a 50% reduction in absorbance at 490 nm in normal human fibroblast (NHF) cells using MTS assay.
Method in brief: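 Normal human dermal fibroblasts were cultivated in FGM medium and seeded at 4×10^3 cells per well. Exposure was 0.78–100 μM, diluted in medium from 100 mM DMSO stocks, with a 1% DMSO control. Formazan absorbance at 490 nm was measured by MTS after 72 h. EC50 is the concentration halving absorbance relative to untreated cells.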

Compound	EC50 (B16; Mus musculus, B16)	EC50 ([1]; Homo sapiens, HTB-81)	EC50 ([2]; Homo sapiens)	EC50 (B16; b16)	EC50 ([1]; htb-81)	EC50 [2]
Nc1ncnc2nccc(O)c12	> 100 µM	> 100 µM	> 100 µM			
Nc1ncnc2c1c(=O)ccn2C1CCC(CO)O1 (stereo unspecified)	47.1 µM	43.3 µM	60.5 µM			
C=C1[C@@H](O)[C@H](n2ccc(=O)c3c(N)ncnc32)O[C@@H]1CO	60.5 µM	31.1 µM	41.1 µM			
Nc1ncnc2c1c(=O)ccn2[C@@H]1O[C@H](CO)C[C@H]1O	19 µM	2.6 µM	9.5 µM			
C[C@@H](O)[C@H]1O[C@@H](n2ccc(=O)c3c(N)ncnc32)[C@H](O)[C@@H]1O.C[C@H](O)[C@H]1O[C@@H](n2ccc(=O)c3c(N)ncnc32)[C@H](O)[C@@H]1O	18.3 µM	10 µM	16.5 µM			
Nc1ncnc2c1c(=O)ccn2[C@H]1C[C@H](O)[C@@H](CO)O1	11.3 µM	3.9 µM	5 µM			
C=C1[C@H](n2ccc(=O)c3c(N)ncnc32)O[C@H](CO)[C@H]1O	> 100 µM	> 100 µM	> 100 µM			
Nc1ncnc2c1c(=O)ccn2[C@H]1C[C@@H](O)[C@@H](CO)O1	68.9 µM	26.6 µM	38.9 µM			
Nc1ncnc2c1c(=O)ccn2[C@@H]1OC(CO)(CO)[C@@H](O)[C@H]1O	> 100 µM	> 100 µM	> 100 µM			
N=c1ncn(C2OC(CO)[C@@H](O)[C@@H]2O)c2nccc(O)c12 (stereo partly specified)	> 100 µM	> 100 µM	> 100 µM			
C=C[C@]1(CO)OC(n2ccc(=O)c3c(N)ncnc32)[C@H](O)[C@@H]1O (stereo partly specified)	99.7 µM	34.2 µM	76.8 µM			
Nc1ncnc2c1c(=O)ccn2C1O[C@H](CO)[C@@H](O)[C@@H]1O (stereo partly specified)	33.2 µM	21.9 µM	23.2 µM			
C#C[C@]1(O)C(n2ccc(=O)c3c(N)ncnc32)O[C@H](CO)[C@H]1O (stereo partly specified)	81 µM	29.3 µM	65.1 µM			
C[C@]1(CO)OC(n2ccc(=O)c3c(N)ncnc32)[C@H](O)[C@@H]1O (stereo partly specified)	55.5 µM	19.7 µM	29.9 µM			
C[C@]1(O)C(n2ccc(=O)c3c(N)ncnc32)O[C@H](CO)[C@H]1O (stereo partly specified)	85.5 µM	46.7 µM	> 100 µM			
CC[C@]1(CO)OC(n2ccc(=O)c3c(N)ncnc32)[C@H](O)[C@@H]1O (stereo partly specified)	96 µM	36.7 µM	65.1 µM			
C#C[C@]1(O)[C@@H](CO)OC(n2ccc(=O)c3c(N)ncnc32)[C@@H]1O (stereo partly specified)	> 100 µM	> 100 µM	> 100 µM			
N=c1ncn(C2O[C@H](CO)[C@@H](O)[C@H]2O)c2nccc(O)c12 (stereo partly specified)		7.3 µM	7.3 µM			
C=CC[C@@H](O)[C@H]1OC(n2ccc(=O)c3c(N)ncnc32)[C@H](O)[C@@H]1O (stereo partly specified)	66.3 µM	35.3 µM	72 µM			
C#C[C@@]1(O)[C@@H](CO)OC(n2ccc(=O)c3c(N)ncnc32)[C@@H]1O (stereo partly specified)	2.48 µM	0.68 µM	6.45 µM			
C[C@@]1(O)[C@@H](CO)OC(n2ccc(=O)c3c(N)ncnc32)[C@@H]1O (stereo partly specified)	31.6 µM	4.44 µM	10.4 µM			
Nc1ncnc2c1c(=O)ccn2C1O[C@H](CO)[C@H](O)[C@H]1O (stereo partly specified)	5.9 µM	0.73 µM	20.7 µM			
CCC[C@@H](O)[C@H]1OC(n2ccc(=O)c3c(N)ncnc32)[C@H](O)[C@@H]1O (stereo partly specified)	51.6 µM	20.4 µM	41.1 µM			
C#C[C@@H](O)[C@H]1O[C@@H](n2ccc(=O)c3c(N)ncnc32)[C@H](O)[C@@H]1O.C#C[C@H](O)[C@H]1O[C@@H](n2ccc(=O)c3c(N)ncnc32)[C@H](O)[C@@H]1O (mixture of isomers)	17.2 µM	6.1 µM	15.3 µM			
CC[C@@H](O)[C@H]1O[C@@H](n2ccc(=O)c3c(N)ncnc32)[C@H](O)[C@@H]1O.CC[C@H](O)[C@H]1O[C@@H](n2ccc(=O)c3c(N)ncnc32)[C@H](O)[C@@H]1O (mixture of isomers)	16.3 µM	17.3 µM	18.9 µM			
Nc1ncnc2c1c(=O)ccn2[C@@H]1O[C@H](CO)[C@@H](O)[C@H]1O (stereo in doubt; 1b)				0.06 µM	0.06 µM	0.08 µM
Nc1ncnc2c1c(=O)ccn2[C@@H]1O[C@H](CO)[C@@H](O)[C@H]1O (stereo in doubt; 1b-L)				> 100 µM	> 100 µM	> 100 µM
COc1cccc2c1C(=O)c1c(O)c3c(c(O)c1C2=O)C[C@@](O)(C(C)=O)C[C@@H]3O[C@H]1C[C@H](N)[C@H](O)[C@H](C)O1 [DAUNORUBICIN]	0.16 µM	0.058 µM	0.22 µM			
N#Cc1cn([C@@H]2O[C@H](CO)[C@@H](O)[C@H]2O)c2ncnc(N)c12 [TOYOCAMYCIN]	0.005 µM	0.012 µM	0.004 µM			
